According to ChEMBL document CHEMBL4715813, “Allicin-inspired pyridyl disulfides as antimicrobial agents for multidrug-resistant Staphylococcus aureus” (Eur J Med Chem, 2018):
≈ marks a conversion by molar mass, not a printed value. Calls of active or inactive are those of the source. The calls are words filed in the database; no cut-off is given here.

Legend:
[1] = system: Staphylococcus aureus; assay: Antibacterial activity against vancomycin-resistant Staphylococcus aureus HIP11714 assessed as inhibition of bacterial growth measured between 2 and 4 passages at 0.5 times of MIC incubated for 20 hrs by resistant development assay; format: functional, organism-based
[2] = system: Staphylococcus aureus; assay: Antibacterial activity against vancomycin-resistant Staphylococcus aureus HIP11714 assessed as inhibition of bacterial growth incubated for 20 hrs by broth microdilution method; format: functional; settings: HIP11714, 20 h
Procedure, shortened: (§1)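 Broth microdilution: 0.5 McFarland suspension from an overnight culture, diluted 1:100 in cation-adjusted Mueller Hinton broth (CAMHB), given serial dilutions of test agent for 20 h at 37 °C. MIC is the lowest concentration with no visible growth.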

[3] = system: Enterobacter cloacae; assay: Antibacterial activity against Enterobacter cloacae ATCC 23355 assessed as zone of inhibition by disc diffusion method; format: functional
[4] = system: Staphylococcus aureus; assay: Antibacterial activity against methicillin-susceptible Staphylococcus aureus ATCC 25923 in presence of 5% v/v serum; format: functional
[5] = system: Staphylococcus aureus; assay: Induction of intracellular oxidant species generation in Staphylococcus aureus ATCC 25923 by DCFH-DA dye based fluorescence assay; format: functional, organism-based
Procedure, shortened: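 OD600 1.5 suspension of S. aureus […] in HBSS given agent (from 2 or 10 mM stock), DMSO or water, then DCFH diacetate from a 100 μM stock in DMSO. Intracellular oxidation read by fluorescence (ex 485, em 535 nm).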

[6] = system: Staphylococcus aureus; assay: Antibacterial activity against methicillin-susceptible Staphylococcus aureus ATCC 25923 assessed as bacterial growth inhibition incubated for 20 hrs by broth dilution method; format: functional; procedure, shortened: as §1
[7] = system: Staphylococcus aureus; assay: Ratio of MBC to MIC against heterogeneous vancomycin-intermediate Staphylococcus aureus Mu3 ATCC 700698; format: functional
Procedure, shortened: (§2)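 For MBC, 5 μL from each well was spotted on agar and incubated overnight; MBC is the lowest concentration with no visible growth. Ratio taken as MBC over MIC.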

[8] = system: Staphylococcus aureus; assay: Disruption of membrane potential in Staphylococcus aureus after 15 to 30 mins by DiOC2(3) probe based flow cytometric anlaysis; format: functional, organism-based; settings: time 15-30 min
Procedure, shortened: (§3)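 An overnight S. aureus culture was diluted 1:100 in LB, shaken 2 h at 37 °C, then diluted to a final 1:200. Cells were treated with 3–30 μM, DMSO 2% vehicle or CCCP at 37 °C with shaking. At 15 and 30 min, samples were stained 20 min with DiOC2(3). Flow cytometry used ex 488 nm, green 530/30 and red 585/42, reported as red/green ratio (mean ± SEM).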

[9] = system: Staphylococcus aureus; assay: Bactericidal activity against methicillin-susceptible Staphylococcus aureus ATCC 25923 assessed as bacterial killing incubated for over night; format: functional
Procedure, shortened: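 5 μL from each well was spotted on agar and incubated overnight. MBC was taken as the lowest concentration with no visible growth.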

[10] = system: Staphylococcus aureus; assay: Antibacterial activity against methicillin-susceptible Staphylococcus aureus ATCC 25923 assessed as delayed bacterial proliferation at 0.5 times of MIC for 15 hrs; format: functional, organism-based
[11] = system: Staphylococcus aureus; assay: Antibacterial activity against vancomycin-intermediate Staphylococcus aureus clinical isolate 12 assessed as bacterial growth inhibition after 20 hrs by broth microdilution assay; format: functional; procedure, shortened: as §1
[12] = system: Staphylococcus aureus; assay: Antibacterial activity against vancomycin-intermediate resistant Staphylococcus aureus Mu50 ATCC 700699 assessed as zone of inhibition by disc diffusion method; format: functional
[13] = system: Staphylococcus aureus; assay: Antibacterial activity against methicillin-susceptible Staphylococcus aureus ATCC 25923 in presence of 10% v/v serum; format: functional
[14] = system: Staphylococcus aureus; assay: Antibacterial activity against linezolid-resistant Staphylococcus aureus assessed as bacterial growth inhibition incubated for 20 hrs by broth dilution method; format: functional; procedure, shortened: as §1
[15] = system: Staphylococcus aureus; assay: Ratio of MBC to MIC against vancomycin-intermediate resistant Staphylococcus aureus Mu50 ATCC 700699; format: functional; procedure, shortened: as §2
[16] = system: Staphylococcus aureus; assay: Bactericidal activity against methicillin-resistant Staphylococcus aureus ATCC 43300 assessed as bacterial killing incubated for over night; format: functional; procedure, shortened: as §2
[17] = system: Klebsiella pneumoniae; assay: Antibacterial activity against multidrug-resistant Klebsiella pneumoniae ATCC 700603 assessed as zone of inhibition by disc diffusion method; format: functional
[18] = system: Staphylococcus aureus; assay: Bacteriostatic activity against methicillin-susceptible Staphylococcus aureus ATCC 25923 assessed as reduction in colony forming unit at 4 times of MIC measured up to 4 hrs by time kill assay; format: functional, organism-based
Procedure, shortened: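 Time-kill: a 1:100 dilution of 0.5 McFarland S. aureus […] suspension was exposed to 0, 1 and 4× MIC. At 0, 1, 2 and 4 h, samples were serially diluted in PBS and plated on MHA. CFU were counted after 30 h incubation.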

[19] = system: Staphylococcus aureus; assay: Ratio of MBC to MIC against methicillin-susceptible Staphylococcus aureus ATCC 25923; format: functional; procedure, shortened: as §2
[20] = system: Staphylococcus aureus; assay: Bactericidal activity against heterogeneous vancomycin-intermediate Staphylococcus aureus Mu3 ATCC 700698 assessed as bacterial killing incubated for over night; format: functional; procedure, shortened: as §2
[21] = system: Staphylococcus aureus; assay: Antibacterial activity against vancomycin-intermediate resistant Staphylococcus aureus Mu50 ATCC 700699 assessed as bacterial growth inhibition incubated for 20 hrs by broth dilution method; format: functional; procedure, shortened: as §1
[22] = system: Enterococcus faecalis; assay: Antibacterial activity against vancomycin-susceptible Enterococcus faecalis ATCC 29212 assessed as zone of inhibition by disc diffusion method; format: functional
[23] = system: Escherichia coli; assay: Antibacterial activity against beta-lactam resistant Escherichia coli BAA 2326 assessed as zone of inhibition by disc diffusion method; format: functional
[24] = system: Staphylococcus aureus; assay: Antibacterial activity against methicillin-susceptible Staphylococcus aureus ATCC 25923 assessed as delayed bacterial proliferation at 0.25 times of MIC for 10 hrs; format: functional, organism-based
[25] = system: Staphylococcus aureus; assay: Antibacterial activity against methicillin-susceptible Staphylococcus aureus ATCC 25923 in presence of 0.05% v/v albumin; format: functional
[26] = system: Staphylococcus aureus; assay: Antibacterial activity against hospital acquired methicillin-resistant Staphylococcus aureus ATCC 43300 assessed as zone of inhibition by disc diffusion method; format: functional
[27] = system: Acinetobacter baumannii; assay: Antibacterial activity against multidrug-resistant Acinetobacter baumannii BAA 1605 assessed as zone of inhibition by disc diffusion method; format: functional
[28] = system: Staphylococcus aureus; assay: Synergistic antibacterial activity against methicillin-resistant Staphylococcus aureus ATCC 43300 in presence of vancomycin by disc diffusion method; format: functional, organism-based
[29] = system: Bacillus anthracis; assay: Antibacterial activity against Bacillus anthracis Sterne 34F2 assessed as zone of inhibition by disc diffusion method; format: functional
[30] = system: Staphylococcus aureus; assay: Synergistic antibacterial activity against vancomycin-resistant Staphylococcus aureus HIP14300 assessed as fractional inhibitory concentration index incubated for 20 hrs in presence of vancomycin by checkerboard titration assay; format: functional
Procedure, shortened: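 Checkerboard: VRSA HIP14300 as a 0.5 McFarland suspension diluted 1:100 in CAMHB, inoculated into twofold serial dilutions of disulfide and vancomycin, sealed, 20 h at 37 °C. Growth read by MTT staining with DMSO solubilization. ΣFIC = FIC1h + FICVAN; synergy ≤ 0.5, indifferent >0.5–≤4, antagonism >4.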

[31] = system: Staphylococcus aureus; assay: Disruption of membrane potential in Staphylococcus aureus at 3 to 30 uM by DiOC2(3) probe based flow cytometric analysis; format: functional, organism-based; settings: dose 3-30 µM, TDE = time-dependent effect; procedure, shortened: as §3
[32] = system: Staphylococcus aureus; assay: Antibacterial activity against community acquired methicillin-resistant Staphylococcus aureus BAA 1747 assessed as zone of inhibition by disc diffusion method; format: functional
[33] = system: Staphylococcus aureus; assay: Bactericidal activity against vancomycin-intermediate resistant Staphylococcus aureus Mu50 ATCC 700699 assessed as bacterial killing incubated for over night; format: functional; procedure, shortened: as §2

CCCCCCCCSSc1ccccn1
Activity [1]: Active
MIC [2]: 6.25 µM (≈ 1.6 µg/mL)
diameter of the inhibition zone (DIZ) [3]: 0 mm
MIC [4]: 25 µM
Activity [5]: Active
MIC [6]: 12.5 µM (≈ 3.19 µg/mL)
Ratio [7]: >4
Activity [8]: Dose-dependent effect
MBC [9]: > 50 µM
Activity [10]: Active
MIC50 [11]: 12.5 µM (≈ 3.19 µg/mL)
MIC90 [11]: 12.5 µM (≈ 3.19 µg/mL)
diameter of the inhibition zone (DIZ) [12]: 43 mm
MIC [13]: 25 µM
MIC [14]: 25 µM (≈ 6.39 µg/mL)
Ratio [15]: 8
MBC [16]: > 50 µM
diameter of the inhibition zone (DIZ) [17]: 0 mm
Activity [18]: Active
Ratio [19]: >4
MBC [20]: > 50 µM
MIC [21]: 3.13 µM (≈ 0.8 µg/mL)
diameter of the inhibition zone (DIZ) [22]: 12 mm
diameter of the inhibition zone (DIZ) [23]: 0 mm
Activity [24]: Active
MIC [25]: 12.5 µM
diameter of the inhibition zone (DIZ) [26]: 38 mm
diameter of the inhibition zone (DIZ) [27]: 0 mm
Activity [28]: Active
diameter of the inhibition zone (DIZ) [29]: 48 mm
FIC [30]: <=0.5
Activity [31]: Tde
diameter of the inhibition zone (DIZ) [32]: 30 mm
MBC [33]: 25 µM (≈ 6.39 µg/mL)
